{"data": "Results collected from several papers", "target": "Carbonic anhydrase 2 (CA2, Homo sapiens, UniProt P00918)", "effect on": "enzyme activity", "action": "inhibitor", "note": "Protocols differ between the studies behind these lines."}
{"SMILES": "CN(C)CCC(c1ccccc1)c1ccccn1 (centres unmarked)", "technique": "absorbance", "Ki [nM]": 14000}
{"SMILES": "OC1CCN(c2ccc(/C=N/NC(=S)NC3CCCCC3)cc2)CC1", "Ki [nM]": 482}
{"SMILES": "Cc1cc(=O)oc2cc(OCCCCSC#N)ccc12", "technique": "stopped-flow", "Ki [nM]": "> 100000"}
{"SMILES": "OC(Cn1cncn1)(Cn1cncn1)c1ccc(F)cc1F", "technique": "absorbance", "Ki [nM]": 7910}
{"SMILES": "OC1CCN(c2ccc(/C=N/NC(=S)Nc3ccccc3)cc2)CC1", "Ki [nM]": 507}
{"SMILES": "CCOC(=O)N1CCC(=C2c3ccc(Cl)cc3CCc3cccnc32)CC1", "technique": "absorbance", "Ki [nM]": 8270}
{"SMILES": "NS(=O)(=O)c1nnc(NC(=O)CN2CCC(F)CC2)s1", "technique": "stopped-flow", "Ki [nM]": 14.1}
{"SMILES": "O=C(O)COCCN1CCN(C(c2ccccc2)c2ccc(Cl)cc2)CC1 (centres unmarked)", "technique": "absorbance", "Ki [nM]": 9590}
{"SMILES": "CC1CCC(CC(=O)Nc2nnc(S(N)(=O)=O)s2)CC1 (centres unmarked)", "technique": "stopped-flow", "Ki [nM]": 22.3}
{"SMILES": "Cc1ccc(CNC(=S)N/N=C/c2ccc(N3CCC(O)CC3)cc2)cc1", "Ki [nM]": 778}
{"SMILES": "Cc1ccccc1CC(=O)Nc1nnc(S(N)(=O)=O)s1", "technique": "stopped-flow", "Ki [nM]": 25.7}
{"SMILES": "CC(C)[C@H](N)C(=O)OCCOCn1cnc2c(=O)[nH]c(N)nc21", "technique": "absorbance", "Ki [nM]": 5740}
{"SMILES": "COc1ccc(NC(=S)N/N=C/c2ccc(N3CCC(O)CC3)cc2)cc1", "Ki [nM]": 603}
{"SMILES": "N#CSCc1cc(=O)oc2cc(O)ccc12", "technique": "stopped-flow", "Ki [nM]": "> 100000"}
{"SMILES": "CC1(C(=O)Nc2nnc(S(N)(=O)=O)s2)CCC1", "technique": "stopped-flow", "Ki [nM]": 29.6}
{"SMILES": "OC1CCN(c2ccc(/C=N/NC(=S)Nc3ccc(F)cc3)cc2)CC1", "Ki [nM]": 283}
{"SMILES": "NS(=O)(=O)c1nnc(NC(=O)CN2CC3CCC2CC3)s1", "technique": "stopped-flow", "Ki [nM]": 43.7}
{"SMILES": "OC1CCN(c2ccc(/C=N/NC(=S)NCCc3ccccc3)cc2)CC1", "Ki [nM]": 656}
{"SMILES": "Cn1cnc([N+](=O)[O-])c1Sc1ncnc2nc[nH]c12", "technique": "absorbance", "Ki [nM]": 13000}
{"SMILES": "CC1CCCC(C(=O)Nc2nnc(S(N)(=O)=O)s2)C1 (centres unmarked)", "technique": "stopped-flow", "Ki [nM]": 31.5}
